In data set [1] the test system is Mus musculus. In words: The compound was tested in vivo for photosensitizing efficacy in DBA/2 Mice transplanted with SMT/F tumors and the activity is expressed as % response at (1-5 days) 24 hours post injection at 5 mg/kg concentration; No response. In kind it is functional, organism-based. The arrangement: dose 5 mg/kg. Put shortly:
(§1)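 Female DBA/2 HA-DD mice, 5-7 weeks old. A 1 mm SMT-F tumor piece from a donor was trocar-implanted subcutaneously in the axilla. At about 5 mm tumor diameter, sensitizer in 1% Tween 80/water was given iv; dose was based on extinction coefficient. At 3 or 24 h after injection, restrained mice had the tumor lit with 135 J/cm2 laser light at the in vivo long-wavelength maximum. Tumor response was followed to day 30; six mice/group.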

Data set [2] deals with Mus musculus. In words: The compound was tested in vivo for photosensitizing efficacy in DBA/2 Mice transplanted with SMT/F tumors and the activity is expressed as % response at (21-25 days) 3 hours post injection at 2.5 mg/kg concentration; No response. In kind it is functional, organism-based. The arrangement: dose 2.5 mg/kg. The method in brief: as §1
Data set [3] relates to Mus musculus. In words: The compound was tested in vivo for photosensitizing efficacy in DBA/2 Mice transplanted with SMT/F tumors and the activity is expressed as % response at (1-5 days) 3 hours post injection at 2.5 mg/kg concentration; No response. The arrangement: dose 2.5 mg/kg. Type of data set: functional, organism-based. The method in brief:
as §1

Data set [4] has as its system Mus musculus. Nature of the data set: The compound was tested in vivo for photosensitizing efficacy in DBA/2 Mice transplanted with SMT/F tumors and the activity is expressed as % response at (1-5 days) 3 hours post injection at 5.0 mg/kg concentration. Type of data set: functional. The method in brief: as §1
Data set [5] concerns Mus musculus. In words: The compound was tested in vivo for photosensitizing efficacy in DBA/2 Mice transplanted with SMT/F tumors and the activity is expressed as % response at (11-15 days) 24 hours post injection at 5 mg/kg concentration; No response. In kind it is functional, organism-based. The arrangement: dose 5 mg/kg. Put shortly: as §1
Data set [6] deals with Mus musculus. Nature of the data set: The compound was tested in vivo for photosensitizing efficacy in DBA/2 Mice transplanted with SMT/F tumors and the activity is expressed as % response at (11-15 days) 3 hours post injection at 2.5 mg/kg concentration; No response. In kind it is functional, organism-based. The arrangement: dose 2.5 mg/kg. Put shortly:
as §1

For data set [7], the system named is Mus musculus. Nature of the data set: The compound was tested in vivo for photosensitizing efficacy in DBA/2 Mice transplanted with SMT/F tumors and the activity is expressed as % response at (11-15 days) 3 hours post injection at 5 mg/kg concentration. Type of data set: functional. The method in brief:
as §1

Data set [8] relates to Mus musculus. In words: The compound was tested in vivo for photosensitizing efficacy in DBA/2 Mice transplanted with SMT/F tumors and the activity is expressed as % response at (16-20 days) 24 hours post injection at 5 mg/kg concentration; No response. The arrangement: dose 5 mg/kg. Type of data set: functional, organism-based. Put shortly: as §1
In data set [9] the test system is Mus musculus. Nature of the data set: The compound was tested in vivo for photosensitizing efficacy in DBA/2 Mice transplanted with SMT/F tumors and the activity is expressed as % response at (16-20 days) 3 hours post injection at 2.5 mg/kg concentration; No response. In kind it is functional, organism-based. The arrangement: dose 2.5 mg/kg. The method in brief: as §1

For data set [10], the system named is Mus musculus. In words: The compound was tested in vivo for photosensitizing efficacy in DBA/2 Mice transplanted with SMT/F tumors and the activity is expressed as % response at (21-25 days) 3 hours post injection at 5 mg/kg concentration. Type of data set: functional.
Data set [11] concerns Mus musculus. Nature of the data set: The compound was tested in vivo for photosensitizing efficacy in DBA/2 Mice transplanted with SMT/F tumors and the activity is expressed as % response at (26-30 days) 24 hours post injection at 5 mg/kg concentration; No response. Type of data set: functional, organism-based. The arrangement: dose 5 mg/kg.
Data set [12] has as its system Mus musculus. Nature of the data set: The compound was tested in vivo for photosensitizing efficacy in DBA/2 Mice transplanted with SMT/F tumors and the activity is expressed as % response at (26-30 days) 3 hours post injection at 2.5 mg/kg concentration; No response. In kind it is functional, organism-based. The arrangement: dose 2.5 mg/kg.
Data set [13] relates to Mus musculus. Nature of the data set: The compound was tested in vivo for photosensitizing efficacy in DBA/2 Mice transplanted with SMT/F tumors and the activity is expressed as % response at (26-30 days) 3 hours post injection at 5 mg/kg concentration. In kind it is functional.
Data set [14] relates to Mus musculus. In words: The compound was tested in vivo for photosensitizing efficacy in DBA/2 Mice transplanted with SMT/F tumors and the activity is expressed as % response at (6-10 days) 24 hours post injection at 5 mg/kg concentration; No response. In kind it is functional, organism-based. The arrangement: dose 5 mg/kg.
Data set [15] has as its system Mus musculus. In words: The compound was tested in vivo for photosensitizing efficacy in DBA/2 Mice transplanted with SMT/F tumors and the activity is expressed as % response at (6-10 days) 3 hours post injection at 2.5 mg/kg concentration; No response. In kind it is functional, organism-based. The arrangement: dose 2.5 mg/kg.
Data set [16] relates to Mus musculus. In words: The compound was tested in vivo for photosensitizing efficacy in DBA/2 Mice transplanted with SMT/F tumors and the activity is expressed as % response at (6-10 days) 3 hours post injection at 5 mg/kg concentration. In kind it is functional.
For data set [17], the system named is Mus musculus. Nature of the data set: The compound was tested in vivo for photosensitizing efficacy in DBA/2 Mice transplanted with SMT/F tumors and the activity is expressed as % response at (16-20 days) 3 hours post injection at 5 mg/kg concentration. In kind it is functional. The method in brief:
as §1

Data set [18] deals with Mus musculus. In words: The compound was tested in vivo for photosensitizing efficacy in DBA/2 Mice transplanted with SMT/F tumors and the activity is expressed as % response at (21-25 days) 24 hours post injection at 5 mg/kg concentration; No response. In kind it is functional, organism-based. The arrangement: dose 5 mg/kg. The method in brief:
as §1

Another data set concerns the target Albumin (Homo sapiens, UniProt P02768). In words: Binding affinity against Human serum albumin(Site I). The method in brief:
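Fluorometric titration: HSA and sensitizer fixed at 1 × 10^-6 mol/L. Site probe varied 4 × 10^-7 to 2 × 10^-6 mol/L: DNSA for site I, read at 472 nm; DP for site II, read at 476 nm; excitation 340 nm. Incubated 4 °C, pH 7.0, 4 h, dark. Bound probe taken from standard curves of free probe (water) and HSA-bound probe (2.5 × 10^-5 mol/L HSA).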

Data set [19] relates to Mus musculus. Nature of the data set: The compound was tested in vivo for photosensitizing efficacy in DBA/2 Mice transplanted with SMT/F tumors and the activity is expressed as % response at ( 21-25 days) 24 hours post injection at 5.0 mg/kg concentration. The arrangement: dose 5 mg/kg. Type of data set: functional, organism-based. The method in brief:
as §1

The subject of data set [20] is Mus musculus. In words: The compound was tested in vivo for photosensitizing efficacy in DBA/2 Mice transplanted with SMT/F tumors and the activity is expressed as % response at ( 26-30 days) 24 hours post injection at 5.0 mg/kg concentration. The arrangement: dose 5 mg/kg. Type of data set: functional, organism-based. The method in brief:
as §1

Data set [21] has as its system Mus musculus. In words: The compound was tested in vivo for photosensitizing efficacy in DBA/2 Mice transplanted with SMT/F tumors and the activity is expressed as % response at ( 6-10 days) 24 hours post injection at 5.0 mg/kg concentration. In kind it is functional, organism-based. The arrangement: dose 5 mg/kg. Put shortly:
as §1

The subject of data set [22] is Mus musculus. In words: The compound was tested in vivo for photosensitizing efficacy in DBA/2 Mice transplanted with SMT/F tumors and the activity is expressed as % response at (1-5 days) 24 hours post injection at 5.0 mg/kg concentration. In kind it is functional, organism-based. The arrangement: dose 5 mg/kg. The method in brief: as §1
Data set [23] deals with Mus musculus. In words: The compound was tested in vivo for photosensitizing efficacy in DBA/2 Mice transplanted with SMT/F tumors and the activity is expressed as % response at (11-15 days) 24 hours post injection at 5.0 mg/kg concentration. In kind it is functional, organism-based. The arrangement: dose 5 mg/kg. Put shortly:
as §1

Data set [24] relates to Mus musculus. In words: The compound was tested in vivo for photosensitizing efficacy in DBA/2 Mice transplanted with SMT/F tumors and the activity is expressed as % response at (16-20 days) 24 hours post injection at 5.0 mg/kg concentration. The arrangement: dose 5 mg/kg. Type of data set: functional, organism-based. Put shortly:
as §1

Active and inactive are the calls of the source. The calls are words filed in the database; no cut-off is given here.

Albumin, sequence (P02768 whole entry): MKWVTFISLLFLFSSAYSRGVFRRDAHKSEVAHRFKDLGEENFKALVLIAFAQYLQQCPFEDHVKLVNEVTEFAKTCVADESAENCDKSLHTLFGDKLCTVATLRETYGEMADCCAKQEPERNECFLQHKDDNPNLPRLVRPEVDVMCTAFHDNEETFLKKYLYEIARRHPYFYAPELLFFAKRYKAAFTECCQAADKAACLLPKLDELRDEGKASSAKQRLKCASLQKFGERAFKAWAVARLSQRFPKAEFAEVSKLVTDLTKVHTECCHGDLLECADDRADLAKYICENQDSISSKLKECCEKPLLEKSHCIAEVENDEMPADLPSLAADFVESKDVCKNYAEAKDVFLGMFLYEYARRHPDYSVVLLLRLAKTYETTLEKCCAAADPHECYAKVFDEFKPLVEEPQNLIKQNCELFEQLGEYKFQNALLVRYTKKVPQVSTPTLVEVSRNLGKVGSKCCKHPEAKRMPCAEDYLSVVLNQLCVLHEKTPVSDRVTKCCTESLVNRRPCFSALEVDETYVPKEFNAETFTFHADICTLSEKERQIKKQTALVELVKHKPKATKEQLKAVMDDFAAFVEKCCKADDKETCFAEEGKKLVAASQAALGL

Turning to `CCc1c(C)c2[nH]c1cc1[nH]c(cc3nc4c(c5nc(c2C=O)[C@@H](C)[C@@H]5CCC(=O)NC(CC(=O)OC(C)(C)C)C(=O)OC(C)(C)C)CCC4=C3C)C(O)(CC)C1(C)O` (stereo not given in full), the Response entry in the data set on Mus musculus [1], with Mus musculus [2], with Mus musculus [3], in the data set with Mus musculus [5], with Mus musculus [6] and in the data set on Mus musculus [8] was “inactive” in each case. Further, the Response result in the data set on Mus musculus [9], with Mus musculus [11], in the data set on Mus musculus [12], in the data set with Mus musculus [14], in the data set on Mus musculus [15] and in the data set on Mus musculus [18] was “inactive” throughout. Further, the Response in the data set on Mus musculus [4] came out at 100%; with Mus musculus [7], 100%; with Mus musculus [10], 50%; in the data set on Mus musculus [13] it was 50%; in the data set with Mus musculus [16], 100%; in the data set with Mus musculus [17], 80%. Also, at Albumin, the Binding constant was 500000 l M-1.
As to PORFIMER SODIUM, the Response with Mus musculus [19] was 50%; with Mus musculus [20] it was 50%; with Mus musculus [21], 100%; in the data set with Mus musculus [22], 100%; in the data set with Mus musculus [23], 80%; in the data set with Mus musculus [24] it was 60%.

These data come from ChEMBL document CHEMBL1130127, “Synthesis, photophysical properties, in vivo photosensitizing efficacy, and human serum albumin binding properties of some novel bacteriochlorins” (J Med Chem, 1997).
